Measurements taken from ChEMBL document CHEMBL4359913, “Identification and characterization of benzo[d]oxazol-2(3H)-one derivatives as the first potent and selective small-molecule inhibitors of chromodomain protein CDYL” (Eur J Med Chem, 2019).

Assays:
[1] = target: T1, Chromodomain Y-like protein (Homo sapiens, UniProt Q9Y232); test: Binding affinity to recombinant human N-terminal GST-tagged CDYL (1 to 60 residues) expressed in Escherichia coli […] by SPR analysis
T1 sequence (Q9Y232 whole entry): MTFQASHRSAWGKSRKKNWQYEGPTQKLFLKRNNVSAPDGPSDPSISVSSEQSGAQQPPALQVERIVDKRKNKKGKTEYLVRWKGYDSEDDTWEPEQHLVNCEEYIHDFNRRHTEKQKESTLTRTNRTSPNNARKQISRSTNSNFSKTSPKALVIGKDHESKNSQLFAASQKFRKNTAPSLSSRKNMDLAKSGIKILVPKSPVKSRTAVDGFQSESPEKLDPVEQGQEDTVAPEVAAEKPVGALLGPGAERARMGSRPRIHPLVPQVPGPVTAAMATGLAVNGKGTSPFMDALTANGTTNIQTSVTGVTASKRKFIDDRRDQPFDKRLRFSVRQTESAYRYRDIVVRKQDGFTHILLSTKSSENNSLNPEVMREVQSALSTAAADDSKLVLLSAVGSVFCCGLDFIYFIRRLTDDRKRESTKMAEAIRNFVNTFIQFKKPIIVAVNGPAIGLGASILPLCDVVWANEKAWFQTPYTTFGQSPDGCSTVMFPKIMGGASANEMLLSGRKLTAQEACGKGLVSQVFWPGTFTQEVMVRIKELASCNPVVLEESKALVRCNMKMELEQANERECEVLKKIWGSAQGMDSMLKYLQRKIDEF
In short: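 GST-tagged chromodomain expressed in E. coli BL21 with 0.2 mM IPTG at 28 °C for 6 h. Purified on GSTrap, tag removed with PreScission protease. Amine-coupled to CM5 chip at pH 4.0–4.5 (5000–10000 RU). Compound run as a 1.5- or 2-fold series from 100 µM in PBSP with 5% DMSO, 25 °C, 30 µL/min, 60 s association and 60 s dissociation.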

[2] = target: T2, Chromobox protein homolog 7 (Homo sapiens, UniProt O95931); test: Binding affinity to recombinant human N-terminal GST-tagged CBX7 (1 to 62 residues) expressed in Escherichia coli […] by SPR analysis
T2 sequence (O95931 whole entry): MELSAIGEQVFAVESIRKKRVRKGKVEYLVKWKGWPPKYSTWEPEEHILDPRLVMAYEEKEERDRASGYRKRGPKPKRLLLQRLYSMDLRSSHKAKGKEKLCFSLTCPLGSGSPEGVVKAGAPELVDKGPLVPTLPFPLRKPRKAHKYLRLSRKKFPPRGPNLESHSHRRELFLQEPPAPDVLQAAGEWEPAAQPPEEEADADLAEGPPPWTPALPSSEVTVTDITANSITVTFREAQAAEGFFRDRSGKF
In short: (§1)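 Chromodomain expressed with N-terminal GST tag in E. coli BL21 (IPTG 0.2 mM at OD600 0.6–0.8, 28 C for 6 h), GSTrap purified, tag cleaved by PreScission protease, amine-coupled to CM5 chip at pH 4.0–4.5 (5000–10000 RU). […] Mean ± SD of at least two replicates, each in duplicate.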

[3] = target: T3, Testis-specific chromodomain protein Y 1 (Homo sapiens, UniProt Q9Y6F8); test: Binding affinity to recombinant human N-terminal GST-tagged CDY1 (1 to 65 residues) expressed in Escherichia coli […] by SPR analysis; in short: as §1
T3 sequence (Q9Y6F8 whole entry): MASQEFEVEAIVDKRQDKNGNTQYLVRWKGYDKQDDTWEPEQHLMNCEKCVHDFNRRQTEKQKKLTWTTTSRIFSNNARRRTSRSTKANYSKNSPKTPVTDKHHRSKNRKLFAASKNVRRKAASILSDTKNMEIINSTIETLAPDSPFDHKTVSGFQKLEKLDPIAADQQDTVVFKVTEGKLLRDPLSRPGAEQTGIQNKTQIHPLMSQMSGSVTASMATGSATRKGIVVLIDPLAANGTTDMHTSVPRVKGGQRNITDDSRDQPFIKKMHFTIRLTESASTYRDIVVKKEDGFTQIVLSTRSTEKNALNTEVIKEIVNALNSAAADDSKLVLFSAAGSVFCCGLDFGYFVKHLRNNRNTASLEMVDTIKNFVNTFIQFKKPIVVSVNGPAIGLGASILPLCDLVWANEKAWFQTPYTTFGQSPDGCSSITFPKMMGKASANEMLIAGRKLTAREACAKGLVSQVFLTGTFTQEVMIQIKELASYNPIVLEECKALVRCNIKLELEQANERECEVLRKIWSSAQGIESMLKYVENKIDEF

SH-SY5Y = test: Cytotoxicity against human SH-SY5Y cells assessed as reduction in cell viability incubated for 24 hrs by CCK8 assay
HEK-293T = test: Cytotoxicity against human HEK293T cells assessed as reduction in cell viability incubated for 24 hrs by CCK8 assay

| Structure (SMILES) | Kd [1] | Kd [2] | Kd [3] | IC50 (SH-SY5Y) | IC50 (HEK-293T) |
| --- | --- | --- | --- | --- | --- |
| CN1C(=O)C(O)(CC(=O)c2cccc3ccccc23)c2ccccc21 (configuration not stated) | 128 µM | 2.4 µM | 24.7 µM |  |  |
| COc1cccc(C(=O)Cn2c(=O)oc3ccc(OC)cc32)c1 | 7.7 µM | 17.2 µM | 15.6 µM |  |  |
| COc1cccc(C(=O)Cn2cnc3ccccc32)c1 | 10.1 µM |  | 4 µM |  |  |
| COc1cccc(C(=O)Cn2c(=O)oc3ccc(C#N)cc32)c1 |  | 19.6 µM | 42.1 µM |  |  |
| O=C(Cn1c(=O)oc2ccccc21)c1cccc2ccccc12 | 3 µM | 29.9 µM | 6.5 µM |  |  |
| CN(C)c1ccc(C(=O)Cn2c(=O)oc3ccccc32)cc1 | 11.9 µM | 36.5 µM |  |  |  |
| COc1cccc(C(=O)Cn2c(=O)oc3ccccc32)c1 | 4.9 µM |  | 5.8 µM |  |  |
| COc1ccc2oc(=O)n(CC(=O)c3ccc(OC)c(OC)c3)c2c1 | 5.5 µM | 3.9 µM | 11.3 µM |  |  |
| COc1ccc2oc(=O)n(CC(=O)c3c[nH]c4ccccc34)c2c1 | 7.2 µM | 20.3 µM | 36.4 µM |  |  |
| COc1cccc(NC(=O)Cn2c(=O)oc3ccccc32)c1 | 7.3 µM | 14.8 µM | 1 µM |  |  |
| CC(C)N1C(=O)[C@@](O)(CC(=O)c2cccc3ccccc23)c2ccccc21 | 55.3 µM |  |  |  |  |
| O=C(Cn1c(=O)oc2ccccc21)c1c[nH]c2ccccc12 | 1.9 µM | 9.3 µM | 21 µM |  |  |
| CCN(CC)CCOC(=O)CCc1cccc2ccccc12 | 60.8 µM |  |  |  |  |
| C=CCN1C(=O)C(O)(CC(=O)c2ccc3ccccc3c2)c2ccccc21 (configuration not stated) | 31.7 µM |  | 24.5 µM |  |  |
| O=C(Cn1c(=O)oc2ccc(F)cc21)c1c[nH]c2ccccc12 | 5.1 µM | 9.8 µM | 23.7 µM |  |  |
| COc1ccc(C(=O)Cn2c(=O)oc3ccccc32)cc1OC | 14.6 µM | 48.5 µM | 23.8 µM |  |  |
| O=C(CN1C(=O)COc2ccccc21)c1ccc2ccccc2c1 | 52.5 µM | 26.5 µM | 39.6 µM |  |  |
| COc1ccccc1[C@@H]1NC(=O)c2c(sc3c2CCN(C)C3)N1 | 53.2 µM |  |  |  |  |
| CN1CCc2c(sc3c2C(=O)N[C@@H](/C=C\c2ccccc2)N3)C1 | 55.6 µM |  |  |  |  |
| CC(C)N1C(=O)C(O)(CC(=O)c2ccco2)c2ccccc21 (configuration not stated) | 13.1 µM | 41.1 µM | 61.6 µM |  |  |
| O=C(Cn1c(=O)oc2ccccc21)N1CCC(N2CCCCC2)CC1 | 11.8 µM | 13.5 µM | 51.1 µM |  |  |
| Nc1ccc2c(c1)sc(=O)n2CC(=O)c1ccc2ccccc2c1 | 4.9 µM | > 200 µM |  |  |  |
| N#Cc1ccc2oc(=O)n(CC(=O)c3c[nH]c4ccccc34)c2c1 | 96.7 µM | 46.9 µM | 4.6 µM |  |  |
| CCCN1C(=O)C(O)(CC(=O)c2ccc3c(c2)CCCC3)c2ccccc21 (configuration not stated) | 50.5 µM | 7.2 µM | 89.5 µM |  |  |
| COCCCNC(=O)Cc1c(C)c2c(O)cc(C)cc2oc1=O | 26 µM |  |  |  |  |
| COc1ccc2oc(=O)n(CC(=O)c3ccc(N(C)C)cc3)c2c1 | 15.5 µM | 6.1 µM | 2.7 µM |  |  |
| CN(C)c1ccc(C(=O)Cn2c(=O)oc3ccc(F)cc32)cc1 | 90.1 µM | 78.1 µM | 34.6 µM |  |  |
| COc1cccc(C(=O)CN2C(=O)COc3ccccc32)c1 | 13 µM | 53 µM | 11.3 µM |  |  |

| Structure (SMILES) | Kd [1] | Kd [2] | Kd [3] | IC50 (SH-SY5Y) | IC50 (HEK-293T) |
| --- | --- | --- | --- | --- | --- |
| O=C(Cn1c(=O)sc2cc([N+](=O)[O-])ccc21)c1c[nH]c2ccccc12 | 71.7 µM | 8.8 µM | 14.4 µM |  |  |
| O=C(Cn1c(=O)oc2ccc([N+](=O)[O-])cc21)N1CCC(N2CCCC2)CC1 | 16.8 µM |  | 55.8 µM |  |  |
| CCN(CC)C1CCN(C(=O)Cn2c(=O)oc3ccc(F)cc32)CC1 | 2.8 µM | 2.8 µM | 4.5 µM |  |  |
| O=C(Cn1c(=O)oc2ccccc21)Nc1cccc2ccccc12 | 29 µM | > 200 µM | 0.8 µM |  |  |
| COc1cccc(C(=O)Cn2c(=O)[nH]c3ccc(Cl)cc32)c1 | 14.8 µM | 28.9 µM | 70.4 µM | > 200 µM | > 200 µM |
| CCCN1C(=O)C(O)(CC(=O)c2cccc3ccccc23)c2ccccc21 (configuration not stated) | 23 µM | 20.4 µM | 21.1 µM |  |  |
| O=C(CN1C(=O)COc2ccccc21)c1c[nH]c2ccccc12 | 59.8 µM | 37.1 µM | 109 µM |  |  |
| O=C(Cn1c(=O)oc2ccc(Br)cc21)c1ccc2ccccc2c1 | 5.8 µM | 9.5 µM | 14.8 µM |  |  |
| N#Cc1ccc2oc(=O)n(CC(=O)c3ccc4ccccc4c3)c2c1 | 101 µM |  | 71.5 µM |  |  |
| CCN(CC)C1CCN(C(=O)Cn2c(=O)oc3ccccc32)CC1 | 5.8 µM | 46.6 µM |  |  |  |
| CCCC(=O)Nc1ccc(Cl)c(NC(=O)COc2ccccc2OC)c1 | 14.2 µM |  |  |  |  |
| CN(C)C1CCN(C(=O)Cn2c(=O)oc3ccccc32)CC1 | 9.5 µM |  | 33.6 µM |  |  |
| COc1ccc(C(=O)Cn2c(=O)oc3ccc(F)cc32)cc1OC | 20.5 µM | 28.8 µM | 4.4 µM |  |  |
| O=C(Cn1c(=O)oc2ccccc21)Nc1ccc2ccccc2c1 | 18.9 µM | 19.6 µM | 20.4 µM |  |  |
| CN1C(=O)C(O)(CC(=O)c2ccc3ccccc3c2)c2ccccc21 (configuration not stated) | 19.4 µM | 5.1 µM | 28.9 µM |  |  |
| O=C(Cn1c(=O)sc2cc([N+](=O)[O-])ccc21)c1ccc2ccccc2c1 | 26.8 µM |  | 123 µM |  |  |
| COc1cccc(C(=O)/C=C2\C(=O)Nc3ccc(Cl)cc32)c1 | 15.4 µM |  | 10.3 µM | 21.5 µM | 16.6 µM |
| C[C@@H](CN1CCCC1)OC(=O)c1ccc(Cl)cc1Cl | 271 µM |  |  |  |  |
| CCCN1C(=O)C(O)(CC(=O)c2cc(Br)c(Br)o2)c2cc(Cl)ccc21 (configuration not stated) | 15.4 µM | 16 µM |  |  |  |
| Nc1ccc2c(c1)sc(=O)n2CC(=O)c1c[nH]c2ccccc12 | 3.5 µM | 6.5 µM | 51.1 µM |  |  |
| COc1cccc(C(=O)CC2C(=O)Nc3ccc(Cl)cc32)c1 (racemic) | 1.2 µM |  | > 200 µM | 43.4 µM | 36.9 µM |
| O=C(Cn1c(=O)oc2cc(Br)ccc21)c1ccc2ccccc2c1 | 29 µM | 29.7 µM | 1.7 µM |  |  |
| O=C(Cn1c(=O)oc2ccc(F)cc21)c1ccc2ccccc2c1 | 20.1 µM | 40.2 µM | 210 µM |  |  |
| CCCCN1C(=O)C(O)(CC(=O)c2cccc(OC)c2)c2ccccc21 (configuration not stated) | 100 µM | 8.8 µM | 17.2 µM |  |  |
| COc1ccc2oc(=O)n(CC(=O)c3ccc4ccccc4c3)c2c1 | 1.5 µM | 59.5 µM | 1.5 µM |  |  |
| O=C(Cn1c(=O)oc2ccccc21)N1CCC(N2CCOCC2)CC1 | 25.9 µM | 5.6 µM | 21 µM |  |  |
| COc1cccc(C(=O)Cn2c(=O)oc3ccc(F)cc32)c1 | 6.2 µM | 3.4 µM |  |  |  |
